{"source": "ChEMBL document CHEMBL1148711", "about": "“Naphthalen-1-yl-(4-pentyloxynaphthalen-1-yl)methanone: a potent, orally bioavailable human CB1/CB2 dual agonist with antihyperalgesic properties and restricted central nervous system penetration” (J Med Chem, 2007)", "key": {"Cannabinoid receptor 1 [1]": {"target": "Cannabinoid receptor 1 (Homo sapiens, UniProt P21554)", "sequence (P21554 whole entry)": "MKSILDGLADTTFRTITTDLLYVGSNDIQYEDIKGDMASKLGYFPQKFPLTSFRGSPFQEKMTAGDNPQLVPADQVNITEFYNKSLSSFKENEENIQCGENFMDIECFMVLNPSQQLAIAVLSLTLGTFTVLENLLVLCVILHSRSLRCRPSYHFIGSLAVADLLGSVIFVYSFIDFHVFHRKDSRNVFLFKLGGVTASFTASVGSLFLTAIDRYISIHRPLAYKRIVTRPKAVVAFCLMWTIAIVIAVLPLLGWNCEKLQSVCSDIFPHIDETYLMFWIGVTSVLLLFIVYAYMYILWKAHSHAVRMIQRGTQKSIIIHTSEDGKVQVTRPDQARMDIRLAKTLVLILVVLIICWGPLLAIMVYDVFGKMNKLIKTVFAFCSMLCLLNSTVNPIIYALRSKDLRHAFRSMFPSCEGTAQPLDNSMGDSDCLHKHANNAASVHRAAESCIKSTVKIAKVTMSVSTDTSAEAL", "test": "Displacement of [3H]CP-55940 from human CB1 receptor expressed in HEK293 cells", "format": "cell-based"}, "Cannabinoid receptor 2 [2]": {"target": "T1, Cannabinoid receptor 2 (Homo sapiens, UniProt P34972)", "T1 sequence (P34972 whole entry)": "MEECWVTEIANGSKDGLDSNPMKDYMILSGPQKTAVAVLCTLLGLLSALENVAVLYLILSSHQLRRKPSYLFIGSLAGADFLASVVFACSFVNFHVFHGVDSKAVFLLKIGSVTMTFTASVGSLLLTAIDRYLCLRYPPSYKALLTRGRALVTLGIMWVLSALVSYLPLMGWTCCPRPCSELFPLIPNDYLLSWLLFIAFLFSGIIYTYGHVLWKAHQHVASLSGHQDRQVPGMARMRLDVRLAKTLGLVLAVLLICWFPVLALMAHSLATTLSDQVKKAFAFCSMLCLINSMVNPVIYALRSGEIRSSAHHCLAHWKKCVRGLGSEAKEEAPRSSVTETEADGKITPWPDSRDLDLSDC", "test": "Displacement of [3H]CP-55940 human CB2 receptor expressed in CHOK1 cells", "format": "cell-based, CHO-K1", "how_it_was_run": "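Human CB2 expressed in CHO cells. Values are the mean ± SEM of at least three determinations, derived by logistic curve fitting.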"}, "Cytochrome P450 2E1": {"target": "Cytochrome P450 2E1 (Homo sapiens, UniProt P05181)", "sequence (P05181 whole entry)": "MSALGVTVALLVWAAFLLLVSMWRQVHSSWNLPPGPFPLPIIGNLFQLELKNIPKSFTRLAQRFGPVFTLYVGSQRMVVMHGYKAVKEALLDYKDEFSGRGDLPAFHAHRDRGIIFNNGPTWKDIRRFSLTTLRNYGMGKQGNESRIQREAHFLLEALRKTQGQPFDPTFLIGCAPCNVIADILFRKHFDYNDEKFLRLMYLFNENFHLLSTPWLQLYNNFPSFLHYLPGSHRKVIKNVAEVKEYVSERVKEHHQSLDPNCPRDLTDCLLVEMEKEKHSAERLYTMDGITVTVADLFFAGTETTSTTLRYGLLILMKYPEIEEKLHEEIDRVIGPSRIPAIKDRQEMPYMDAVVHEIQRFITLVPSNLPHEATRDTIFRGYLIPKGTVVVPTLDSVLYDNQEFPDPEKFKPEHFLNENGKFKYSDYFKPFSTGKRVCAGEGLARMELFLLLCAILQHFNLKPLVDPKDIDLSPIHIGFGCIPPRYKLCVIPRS", "test": "Inhibition of CYP2E1 in human liver microsomes", "format": "ADME, Microsome"}, "Cytochrome P450 3A4": {"target": "Cytochrome P450 3A4 (Homo sapiens, UniProt P08684)", "sequence (P08684 whole entry)": "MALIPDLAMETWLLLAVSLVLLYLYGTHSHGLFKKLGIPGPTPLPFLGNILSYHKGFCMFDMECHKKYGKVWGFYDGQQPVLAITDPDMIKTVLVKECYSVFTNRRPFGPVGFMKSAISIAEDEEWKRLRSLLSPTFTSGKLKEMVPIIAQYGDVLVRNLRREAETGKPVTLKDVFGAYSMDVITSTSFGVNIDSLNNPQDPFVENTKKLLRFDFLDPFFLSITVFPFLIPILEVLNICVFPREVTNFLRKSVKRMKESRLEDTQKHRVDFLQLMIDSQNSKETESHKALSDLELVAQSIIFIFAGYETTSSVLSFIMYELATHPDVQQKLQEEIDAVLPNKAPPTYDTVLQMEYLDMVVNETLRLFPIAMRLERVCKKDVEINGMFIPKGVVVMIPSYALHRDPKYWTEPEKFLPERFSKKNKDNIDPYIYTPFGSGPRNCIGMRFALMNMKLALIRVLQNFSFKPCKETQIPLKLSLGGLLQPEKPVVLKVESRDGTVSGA", "test": "Inhibition of CYP3A4 in human liver microsomes", "format": "ADME, Microsome"}, "[3]": {"test": "Plasma protein binding", "format": "ADME, cell-free", "conditions": "human, read-out: PPB"}, "[4]": {"test": "Partition coefficient, log P of the compound", "format": "physicochemical", "conditions": "octanol/water"}, "[5]": {"test": "Cmax in Wistar rat at 3 mg/kg, po after 1 hr", "format": "ADME, organism-based", "design": "dose 3 mg/kg, route oral", "conditions": "in vivo", "how_it_was_run": "(§1)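 Single oral dose of 3 mg/kg in Wistar rats. Plasma and brain concentrations were followed over time after dosing.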"}, "Brain": {"system": "Brain", "test": "Drug level in brain in Wistar rat after 4 hrs", "format": "ADME, tissue-based", "conditions": "in vivo", "how_it_was_run": "as §1"}, "Cannabinoid receptor 1 [6]": {"target": "Cannabinoid receptor 1 (Rattus norvegicus, UniProt P20272)", "sequence (P20272 whole entry)": "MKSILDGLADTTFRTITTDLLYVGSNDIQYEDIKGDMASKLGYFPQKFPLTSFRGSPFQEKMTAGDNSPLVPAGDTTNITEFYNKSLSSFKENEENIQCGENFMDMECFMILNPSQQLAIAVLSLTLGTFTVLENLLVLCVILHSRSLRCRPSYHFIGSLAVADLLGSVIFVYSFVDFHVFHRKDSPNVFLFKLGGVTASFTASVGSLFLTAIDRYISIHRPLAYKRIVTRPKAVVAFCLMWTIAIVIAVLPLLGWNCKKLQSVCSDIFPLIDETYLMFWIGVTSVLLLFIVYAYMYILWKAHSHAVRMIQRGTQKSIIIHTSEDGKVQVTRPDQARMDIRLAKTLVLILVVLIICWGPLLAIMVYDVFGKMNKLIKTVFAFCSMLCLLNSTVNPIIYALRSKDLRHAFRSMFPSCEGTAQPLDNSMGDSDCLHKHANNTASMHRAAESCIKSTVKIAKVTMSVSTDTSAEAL", "test": "Inhibition of rat CB1 receptor"}, "Cannabinoid receptor 2 [7]": {"target": "T1, Cannabinoid receptor 2", "test": "Agonist activity at human CB2 receptor expressed in CHOK1 cells assessed as reversal of forskolin-evoked cAMP accumulation relative to CP-55940", "format": "functional, cell-based", "conditions": "CHO-K1", "how_it_was_run": "(§2)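 CHO cells expressing human CB2 were stimulated with forskolin, and agonist reversal of cyclic AMP accumulation was measured. Potency is given as mean ± SEM of 3–13 independent measurements. Emax is the maximal reversal, expressed as a percentage of the value obtained with a reference agonist.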"}, "[8]": {"test": "Total clearance in Wistar rat at 1 mg/kg, iv", "format": "ADME, organism-based", "design": "dose 1 mg/kg, route intravenous", "conditions": "in vivo", "how_it_was_run": "(§3)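 Wistar rats dosed once iv at 1 mg/kg or orally at 3.4 mg/kg. Plasma parameters (half-life, steady-state volume of distribution, total clearance, AUC0-∞, Tmax, Cmax) were derived from the concentration–time profiles. Absolute oral bioavailability was calculated from the po and iv AUC0-∞.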"}, "Liver microsomes [9]": {"system": "Liver microsomes", "test": "Intrinsic clearance in rat liver microsomes", "format": "ADME, Microsome"}, "Cannabinoid receptor 2 [10]": {"target": "T1, Cannabinoid receptor 2", "test": "Agonist activity at human CB2 receptor expressed in CHOK1 cells assessed as reversal of forskolin-evoked cAMP accumulation", "format": "functional, cell-based, CHO-K1", "how_it_was_run": "as §2"}, "Rattus norvegicus [11]": {"system": "Rattus norvegicus", "test": "Antihyperalgesic activity in rat assessed as reversal of hyperalgesia at 3 mg/kg, po after 1 hr", "format": "functional", "how_it_was_run": "(§4)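 Rat model of neuropathic mechanical hyperalgesia with oral dosing. Read-out was paw withdrawal threshold of the ipsilateral paw, followed from 1 h after dosing, with 12 animals per group, as mean ± SEM. Groups were compared with vehicle by ANOVA and Tukey's HSD.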"}, "[12]": {"test": "Half life in Wistar rat at 1 mg/kg, iv", "format": "ADME, organism-based", "design": "dose 1 mg/kg, route intravenous", "conditions": "in vivo, read-out: beta t1/2 (converted)", "how_it_was_run": "as §3"}, "Rattus norvegicus [13]": {"species": "Rattus norvegicus", "test": "Antihyperalgesic activity in rat assessed as reversal of hyperalgesia", "format": "functional", "how_it_was_run": "as §4"}, "[14]": {"test": "Volume of distribution at steady state in Wistar rat at 1 mg/kg, iv", "format": "ADME, organism-based", "design": "dose 1 mg/kg, route intravenous", "conditions": "in vivo, read-out: Vdss", "how_it_was_run": "as §3"}, "[15]": {"test": "AUC (0 to infinity) in Wistar rat at 1 mg/kg, iv", "format": "ADME, organism-based", "design": "time infinity, dose 1 mg/kg, route intravenous", "conditions": "plasma", "how_it_was_run": "as §3"}, "[16]": {"test": "Tmax in Wistar rat at 3.4 mg/kg, po", "format": "ADME, organism-based", "design": "dose 3.4 mg/kg, route oral", "conditions": "in vivo", "how_it_was_run": "as §3"}, "[17]": {"test": "Cmax in Wistar rat at 3.4 mg/kg, po", "format": "ADME, organism-based", "design": "dose 3.4 mg/kg, route oral", "conditions": "in vivo", "how_it_was_run": "as §3"}, "[18]": {"test": "AUC (0 to infinity) in Wistar rat at 3.4 mg/kg, po", "format": "ADME, organism-based", "design": "time infinity, dose 3.4 mg/kg, route oral", "conditions": "plasma", "how_it_was_run": "as §3"}, "[19]": {"test": "Bioavailability in Wistar rat at 3.4 mg/kg, po", "format": "ADME, organism-based", "conditions": "in vivo", "how_it_was_run": "as §3"}, "Liver microsomes [20]": {"system": "Liver microsomes", "test": "Intrinsic clearance in human liver microsomes", "format": "ADME, Microsome"}, "Cytochrome P450 1A2": {"target": "T2, Cytochrome P450 1A2 (Homo sapiens, UniProt P05177)", "T2 sequence (P05177 whole entry)": "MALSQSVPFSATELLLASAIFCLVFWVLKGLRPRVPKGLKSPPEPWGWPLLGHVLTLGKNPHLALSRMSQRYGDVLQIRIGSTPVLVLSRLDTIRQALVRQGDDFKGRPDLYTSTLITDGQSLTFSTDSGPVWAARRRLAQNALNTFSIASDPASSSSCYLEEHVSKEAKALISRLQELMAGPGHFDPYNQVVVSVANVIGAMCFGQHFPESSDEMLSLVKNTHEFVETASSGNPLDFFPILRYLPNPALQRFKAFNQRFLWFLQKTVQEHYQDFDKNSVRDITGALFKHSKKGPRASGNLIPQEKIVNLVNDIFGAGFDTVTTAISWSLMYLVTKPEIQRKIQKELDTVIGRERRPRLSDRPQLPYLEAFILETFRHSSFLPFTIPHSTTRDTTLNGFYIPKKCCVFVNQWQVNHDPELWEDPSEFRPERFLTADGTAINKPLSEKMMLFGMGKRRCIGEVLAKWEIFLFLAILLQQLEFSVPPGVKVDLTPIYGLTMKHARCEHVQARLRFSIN", "test": "Inhibition of CYP1A2 in human liver microsomes", "format": "ADME, Microsome"}, "Cytochrome P450 2C8": {"target": "T3, Cytochrome P450 2C8 (Homo sapiens, UniProt P10632)", "T3 sequence (P10632 whole entry)": "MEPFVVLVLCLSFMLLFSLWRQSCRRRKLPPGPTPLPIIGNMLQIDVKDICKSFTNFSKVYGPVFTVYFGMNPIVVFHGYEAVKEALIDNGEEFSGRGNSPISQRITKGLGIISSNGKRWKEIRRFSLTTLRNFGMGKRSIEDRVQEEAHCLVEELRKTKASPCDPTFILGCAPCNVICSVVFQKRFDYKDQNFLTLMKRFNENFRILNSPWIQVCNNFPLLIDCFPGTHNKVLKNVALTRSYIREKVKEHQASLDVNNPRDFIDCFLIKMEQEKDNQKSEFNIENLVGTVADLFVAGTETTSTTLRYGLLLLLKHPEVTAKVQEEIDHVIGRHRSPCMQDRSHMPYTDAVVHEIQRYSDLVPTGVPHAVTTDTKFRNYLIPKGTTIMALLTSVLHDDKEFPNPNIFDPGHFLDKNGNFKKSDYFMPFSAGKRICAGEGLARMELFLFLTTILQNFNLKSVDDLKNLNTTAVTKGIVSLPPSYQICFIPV", "test": "Inhibition of CYP2C8 in human liver microsomes", "format": "ADME, Microsome"}, "Cytochrome P450 2C9": {"target": "Cytochrome P450 2C9 (Homo sapiens, UniProt P11712)", "sequence (P11712 whole entry)": "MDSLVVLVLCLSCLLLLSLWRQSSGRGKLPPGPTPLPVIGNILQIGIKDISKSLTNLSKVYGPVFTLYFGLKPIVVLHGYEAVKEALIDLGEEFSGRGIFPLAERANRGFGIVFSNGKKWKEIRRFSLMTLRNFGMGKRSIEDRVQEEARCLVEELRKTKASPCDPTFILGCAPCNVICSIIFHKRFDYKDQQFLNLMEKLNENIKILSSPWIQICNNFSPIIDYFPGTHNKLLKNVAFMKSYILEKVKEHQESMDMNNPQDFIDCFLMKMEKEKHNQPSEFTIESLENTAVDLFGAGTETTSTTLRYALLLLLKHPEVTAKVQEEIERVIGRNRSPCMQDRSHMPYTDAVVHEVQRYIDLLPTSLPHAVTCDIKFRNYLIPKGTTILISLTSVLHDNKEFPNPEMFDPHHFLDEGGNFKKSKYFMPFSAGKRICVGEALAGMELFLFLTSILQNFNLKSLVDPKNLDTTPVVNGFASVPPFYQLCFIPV", "test": "Inhibition of CYP2C9 in human liver microsomes", "format": "ADME, Microsome"}, "Cytochrome P450 2C19": {"target": "Cytochrome P450 2C19 (Homo sapiens, UniProt P33261)", "sequence (P33261 whole entry)": "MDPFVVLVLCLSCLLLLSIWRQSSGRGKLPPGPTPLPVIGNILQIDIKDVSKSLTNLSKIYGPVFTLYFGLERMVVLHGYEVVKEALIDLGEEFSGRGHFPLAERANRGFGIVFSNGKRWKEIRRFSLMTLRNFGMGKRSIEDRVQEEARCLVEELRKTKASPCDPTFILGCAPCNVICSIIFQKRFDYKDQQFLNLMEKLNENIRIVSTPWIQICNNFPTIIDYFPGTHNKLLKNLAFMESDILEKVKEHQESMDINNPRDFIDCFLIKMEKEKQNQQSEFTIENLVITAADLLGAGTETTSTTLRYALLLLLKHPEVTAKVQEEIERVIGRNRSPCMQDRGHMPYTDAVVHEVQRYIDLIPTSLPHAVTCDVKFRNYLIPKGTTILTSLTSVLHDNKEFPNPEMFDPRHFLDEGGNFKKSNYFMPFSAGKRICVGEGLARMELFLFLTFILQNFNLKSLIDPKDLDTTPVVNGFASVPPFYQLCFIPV", "test": "Inhibition of CYP2C19 in human liver microsomes", "format": "ADME, Microsome"}, "Cytochrome P450 2D6": {"target": "Cytochrome P450 2D6 (Homo sapiens, UniProt P10635)", "sequence (P10635 whole entry)": "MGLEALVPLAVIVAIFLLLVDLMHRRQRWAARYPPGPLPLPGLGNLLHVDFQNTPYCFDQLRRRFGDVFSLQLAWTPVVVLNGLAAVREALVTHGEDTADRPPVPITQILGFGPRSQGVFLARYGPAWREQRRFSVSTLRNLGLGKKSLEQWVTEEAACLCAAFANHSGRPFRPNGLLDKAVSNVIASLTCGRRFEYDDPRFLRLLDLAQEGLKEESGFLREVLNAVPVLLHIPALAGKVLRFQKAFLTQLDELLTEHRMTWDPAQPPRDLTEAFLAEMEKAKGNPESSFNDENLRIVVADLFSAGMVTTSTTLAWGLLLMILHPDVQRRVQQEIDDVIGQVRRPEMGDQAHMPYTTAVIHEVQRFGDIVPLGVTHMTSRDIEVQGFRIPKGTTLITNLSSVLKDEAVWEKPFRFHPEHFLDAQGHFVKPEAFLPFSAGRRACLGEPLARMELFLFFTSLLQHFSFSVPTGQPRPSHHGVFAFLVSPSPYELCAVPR", "test": "Inhibition of CYP2D6 in human liver microsomes", "format": "ADME, Microsome"}}, "note": "pEC50, pIC50: −log10 of the molar value.", "data": [{"smiles": "CCCCCNc1ccc(C(=O)c2cccc3ccccc23)c2ccccc12", "values": [{"measurement": "pIC50", "setting": "Cannabinoid receptor 1 [1]", "value": 7.60}, {"measurement": "pIC50", "setting": "Cannabinoid receptor 2 [2]", "value": 6.92}]}, {"smiles": "O=C(c1cccc2ccccc12)c1ccc(OCCc2ccccc2)c2ccccc12", "values": [{"measurement": "pIC50", "setting": "Cannabinoid receptor 1 [1]", "value": 6.03}, {"measurement": "pIC50", "setting": "Cannabinoid receptor 2 [2]", "value": 5.70}]}, {"smiles": "CCCCCOc1ccc(C(=O)c2cccc3ccccc23)c2ccccc12", "values": [{"measurement": "pIC50", "setting": "Cytochrome P450 2E1", "value": "< 3.70"}, {"measurement": "pIC50", "setting": "Cytochrome P450 3A4", "value": "< 3.70"}, {"measurement": "fraction unbound", "setting": "[3]", "value": "< 0.01"}, {"measurement": "logP", "setting": "[4]", "value": 6.85}, {"measurement": "Cmax", "setting": "[5]", "value": 1130, "unit": "nM"}, {"measurement": "Drug uptake", "setting": "Brain", "value": 0.24, "unit": "µmol/kg"}, {"measurement": "pIC50", "setting": "Cannabinoid receptor 1 [6]", "value": 7.66}, {"measurement": "Emax", "setting": "Cannabinoid receptor 2 [7]", "value": 88.4, "unit": "%"}, {"measurement": "clearance", "setting": "[8]", "value": 8, "unit": "mL/min/kg"}, {"measurement": "CL", "setting": "Liver microsomes [9]", "value": "< 5", "unit": "µL/min"}, {"measurement": "pIC50", "setting": "Cannabinoid receptor 2 [2]", "value": 7.01}, {"measurement": "pEC50", "setting": "Cannabinoid receptor 2 [10]", "value": 7.55}, {"measurement": "Activity", "setting": "Rattus norvegicus [11]", "value": 90, "unit": "%"}, {"measurement": "half-life", "setting": "[12]", "value": 64.6, "unit": "h"}, {"measurement": "D50", "setting": "Rattus norvegicus [13]", "value": 0.17, "unit": "mg/kg"}, {"measurement": "Vd", "setting": "[14]", "value": 9.6, "unit": "L/kg"}, {"measurement": "AUC(0-inf)", "setting": "[15]", "value": 5.72, "unit": "µM·h"}, {"measurement": "Tmax", "setting": "[16]", "value": 1, "unit": "h"}, {"measurement": "Cmax", "setting": "[17]", "value": 1600, "unit": "nM"}, {"measurement": "AUC(0-inf)", "setting": "[18]", "value": 8.39, "unit": "µM·h"}, {"measurement": "bioavailability", "setting": "[19]", "value": 43, "unit": "%"}, {"measurement": "CL", "setting": "Liver microsomes [20]", "value": "< 5", "unit": "µL/min"}, {"measurement": "pIC50", "setting": "Cytochrome P450 1A2", "value": "< 3.70"}, {"measurement": "pIC50", "setting": "Cytochrome P450 2C8", "value": "< 3.70"}, {"measurement": "pIC50", "setting": "Cytochrome P450 2C9", "value": 4.09}, {"measurement": "pIC50", "setting": "Cytochrome P450 2C19", "value": "< 3.70"}, {"measurement": "pIC50", "setting": "Cytochrome P450 2D6", "value": "< 3.70"}]}, {"smiles": "CCCCCCC(C)(C)c1ccc([C@@H]2C[C@H](O)CC[C@H]2CCCO)c(O)c1", "note": "[CP-55940]", "values": [{"measurement": "Emax", "setting": "Cannabinoid receptor 2 [7]", "value": 100, "unit": "%"}, {"measurement": "D50", "setting": "Rattus norvegicus [13]", "value": 0.08, "unit": "mg/kg"}]}, {"smiles": "CCCOc1ccc(C(=O)c2cccc3ccccc23)c2ccccc12", "values": [{"measurement": "pIC50", "setting": "Cannabinoid receptor 1 [1]", "value": 6.52}, {"measurement": "pIC50", "setting": "Cannabinoid receptor 2 [2]", "value": 7.05}]}, {"smiles": "CCCCOc1ccc(C(=O)c2cccc3ccccc23)c2ccccc12", "values": [{"measurement": "pIC50", "setting": "Cannabinoid receptor 1 [1]", "value": 7.32}, {"measurement": "pIC50", "setting": "Cannabinoid receptor 2 [2]", "value": 7.07}]}, {"smiles": "Cc1c(C(=O)c2cccc3ccccc23)c2cccc3c2n1[C@H](CN1CCOCC1)CO3", "note": "[WIN-552122]", "values": [{"measurement": "Emax", "setting": "Cannabinoid receptor 2 [7]", "value": 96.9, "unit": "%"}, {"measurement": "D50", "setting": "Rattus norvegicus [13]", "value": 0.52, "unit": "mg/kg"}]}, {"smiles": "CCCCCCOc1ccc(C(=O)c2cccc3ccccc23)c2ccccc12", "values": [{"measurement": "pIC50", "setting": "Cannabinoid receptor 1 [1]", "value": 6.80}, {"measurement": "pIC50", "setting": "Cannabinoid receptor 2 [2]", "value": 6.18}]}]}
